≈ marks a conversion by molar mass, not a printed value.
Columns and labels:
[1] = Selectivity index, ratio of CC50 for human MT4 cells to IC50 for antiviral activity against HIV-2 ROD infected in human MT4 cells; format: toxicity, cell-based; conditions: read-out: Ratio CC50/IC50
Procedure, shortened: (§1)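 MT4 cells infected with HIV-1 IIIB or HIV-2 ROD and tested in parallel with stavudine (d4T) as positive control. Antiviral IC50 and cytotoxic CC50 were both determined in MT4 cells. Selectivity index is CC50/IC50.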

[2] = test system: Human immunodeficiency virus 2; experiment: Antiviral activity against HIV-2 ROD infected in human MT4 cells; conditions: Human immunodeficiency virus 2, ISOLATE ROD
[3] = Cytotoxicity against human MT4 cells; format: cell-based
Procedure, shortened: (§2)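 MT4 cells infected with HIV-1 (III_B) or HIV-2 (ROD), run in parallel with stavudine as positive control; antiviral IC50 and cytotoxic CC50 determined, selectivity index derived.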

[4] = Selectivity index, ratio of CC50 for human MT4 cells to IC50 for antiviral activity against HIV-1 IIIB infected in MT4 cells; format: toxicity, cell-based; conditions: read-out: Ratio CC50/IC50; procedure, shortened: as §1
[5] = physchem; conditions: phosphate buffered saline, pH 7.4
[6] = test system: Human immunodeficiency virus 1; experiment: Antiviral activity against HIV-1 […] infected in thymidine kinase deficient human C8166 cells; format: functional, organism-based, 3B
[7] = test system: Human immunodeficiency virus 1; experiment: Antiviral activity against wild type HIV-1 3B infected in human MT4 cells; format: functional, organism-based; conditions: Human immunodeficiency virus 1, 3B; procedure, shortened: as §2
[8] = test system: Human immunodeficiency virus 1; experiment: Antiviral activity against wild type HIV-1 3B infected in wild type human C8166 cells; format: functional, organism-based; conditions: Human immunodeficiency virus 1, 3B
[9] = Prodrug activation in acetone-d6 and Trizma buffer assessed as carboxypeptidase Y (unknown origin)-mediated 3-(pentafluoro-lambda6-sulfanyl)phenol metabolite formation at 5 mg incubated for 1.25 hrs by 19F NMR analysis; format: ADME, Homo sapiens
[10] = Prodrug activation in acetone-d6 and Trizma buffer assessed as carboxypeptidase Y (unknown origin)-mediated (S)-2-((((2S,5R)-5-(5-methyl-2,4-dioxo-3,4-dihydropyrimidin-1(2H)-yl)-2,5-dihydrofuran-2-yl)methoxy)oxidophosphorylamino)propanoate metabolite formation at 5 mg incubated for 7 mins to 2 hrs by 31P NMR analysis; format: ADME, Homo sapiens
Procedure, shortened: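 Compound dissolved in acetone-d6 with Trizma buffer (pH 7.6), treated with carboxypeptidase Y; ³¹P NMR spectra recorded over time, blank spectrum at 25 °C, conversion of parent diastereoisomer peaks to the intermediate monitored by chemical shift changes.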

[11] = test system: Human immunodeficiency virus 1; experiment: Potency index, ratio of stavudine IC50 to test compound IC50 for antiviral activity against wild type HIV-1 3B infected in wild type human C8166 cells; format: functional
[12] = test system: Human immunodeficiency virus 2; experiment: Potency index, ratio of stavudine IC50 to test compound IC50 for antiviral activity against HIV-2 ROD infected in human MT4 cells
[13] = test system: Human immunodeficiency virus 1; experiment: Potency index, ratio of stavudine IC50 to test compound IC50 for antiviral activity against HIV-1 3B infected in human MT4 cells; format: functional
Procedure, shortened: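 MT4 cells infected with HIV-1 (IIIB) or HIV-2 (ROD). Test compounds were assayed alongside stavudine as the positive control, and antiviral IC50 was determined for each. Cytotoxicity (CC50) and selectivity index were determined in the same screen.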

[14] = Human immunodeficiency virus 1, 3B, C8166, read-out: IC50

Structure (SMILES) | selectivity ratio [1] | IC50 [2] [nM] | CC50 [3] [nM] | selectivity ratio [4] | solubility kinetic at 2 h [5] [µM] | IC50 [6] | IC50 [7] [nM] | IC50 [8] [nM] | IC50 [6, 14] [nM] | Drug metabolism [9] | Drug metabolism [10] | Ratio IC50 [11] | Ratio IC50 [12] | Ratio IC50 [13]
COC(=O)[C@H](C)NP(=O)(OC[C@@H]1C=C[C@H](n2cc(C)c(=O)[nH]c2=O)O1)Oc1cccc(C(F)(F)F)c1 (stereo partly specified) | 1350 | 49 | 66100 | 1610 | > 100 | Not Active | 41 | 39 |  |  |  |  |  | 
COC(=O)[C@H](C)NP(=O)(OC[C@@H]1C=C[C@H](n2cc(C)c(=O)[nH]c2=O)O1)Oc1ccccc1 (stereo partly specified) | 930 | 270 | 251000 | 1200 |  |  | 210 | 300 | 320 |  |  |  |  | 
COC(=O)[C@H](C)NP(=O)(OC[C@@H]1C=C[C@H](n2cc(C)c(=O)[nH]c2=O)O1)Oc1cccc(S(F)(F)(F)(F)F)c1 (stereo partly specified) | 1460 | 36 | 52600 | 1750 | > 100 |  | 30 | 54 | 335 | Metabolite_Detected | Metabolite_Detected | 75 | >10 | >10
COC(=O)[C@H](C)NP(=O)(OC[C@@H]1C=C[C@H](n2cc(C)c(=O)[nH]c2=O)O1)Oc1ccc(C(F)(F)F)cc1 (stereo partly specified) | 912 | 47 | 42900 | 1160 | > 100 |  | 37 | 22 | 75 |  |  | 180 |  | 
COC(=O)C1=C(C)NC(C)=C(C(=O)OCCN(C)Cc2ccccc2)C1c1cccc([N+](=O)[O-])c1 (stereo unspecified) [NICARDIPINE] |  |  |  |  | 10 to 30 (≈ 4.8 to 14.4 µg/mL) |  |  |  |  |  |  |  |  | 
Cc1cn([C@H]2C=C[C@@H](CO)O2)c(=O)[nH]c1=O [STAVUDINE] | 695 | 450 | 313000 | 782 | > 100 | Not Active | 400 | 4060 |  |  |  |  |  | 
